Measured values from ChEMBL document CHEMBL2375290, “Nonclassical antifolates, part 3: synthesis, biological evaluation and molecular modeling study of some new 2-heteroarylthio-quinazolin-4-ones” (Eur J Med Chem, 2013).
≈ marks a conversion by molar mass, not a printed value.

Tests used:
[1] = Cytotoxicity against human EKVX cells at 10 uM after 48 hrs by coulter counter analysis; assay type: functional; details: read-out: GI
MCF7 = experiment: Cytotoxicity against human MCF7 cells at 10 uM after 48 hrs by coulter counter analysis; assay type: functional; details: MCF7, 48 h, read-out: GI
Hs-578T = experiment: Cytotoxicity against human Hs578T cells at 10 uM after 48 hrs by coulter counter analysis; assay type: functional; details: read-out: GI
UO-31 = experiment: Cytotoxicity against human UO31 cells at 10 uM after 48 hrs by coulter counter analysis; assay type: functional; details: UO-31, 48 h, read-out: GI
Escherichia coli [2] = experiment: Antimicrobial activity against Escherichia coli at 200 ug after 24 hrs by agar disc diffusion method; assay type: functional; details: read-out: DIZ
MDA-MB-231 = experiment: Cytotoxicity against human MDA-MB-231 cells at 10 uM after 48 hrs by coulter counter analysis; assay type: functional; details: MDA-MB-231, 48 h, read-out: GI
Staphylococcus aureus [3] = experiment: Antimicrobial activity against Staphylococcus aureus at 200 ug after 24 hrs by agar disc diffusion method; assay type: functional; details: read-out: DIZ
CAKI-1 = experiment: Cytotoxicity against human Caki1 cells at 10 uM after 48 hrs by coulter counter analysis; assay type: functional; details: CAKI-1, 48 h, read-out: GI
RPMI-8226 = experiment: Cytotoxicity against human RPMI8226 cells at 10 uM after 48 hrs by coulter counter analysis; assay type: functional; details: RPMI-8226, 48 h, read-out: GI
T47D = experiment: Cytotoxicity against human T47D cells at 10 uM after 48 hrs by coulter counter analysis; assay type: functional; details: read-out: GI
CCRF-CEM = experiment: Cytotoxicity against human CCRF-CEM cells at 10 uM after 48 hrs by coulter counter analysis; assay type: functional; details: read-out: GI
Bacillus subtilis [4] = experiment: Antimicrobial activity against Bacillus subtilis at 200 ug after 24 hrs by agar disc diffusion method; assay type: functional; details: read-out: DIZ
PC-3 = experiment: Cytotoxicity against human PC3 cells at 10 uM after 48 hrs by coulter counter analysis; assay type: functional; details: PC-3, 48 h, read-out: GI
MOLT-4 = experiment: Cytotoxicity against human MOLT4 cells at 10 uM after 48 hrs by coulter counter analysis; assay type: functional; details: MOLT-4, 48 h, read-out: GI
Bacillus subtilis [5] = experiment: Antimicrobial activity against Bacillus subtilis after 24 hrs by micro-dilution susceptibility method; assay type: functional
Procedure, shortened: (§1)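 Broth microdilution in Müller-Hinton broth against S. aureus IFO 3060, B. subtilis IFO 3007, E. coli IFO 3301 and P. aeruginosa IFO 3448. These are the same standard strains used in the disc-diffusion primary screen. Compounds were solubilized in DMSO. MIC recorded as the minimal inhibitory concentration.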

NCI-H23 = experiment: Cytotoxicity against human NCI-H23 cells at 10 uM after 48 hrs by coulter counter analysis; assay type: functional; details: NCI-H23, 48 h, read-out: GI
SN12C = experiment: Cytotoxicity against human SN12C cells at 10 uM after 48 hrs by coulter counter analysis; assay type: functional; details: read-out: GI
UACC-62 = experiment: Cytotoxicity against human UACC62 cells at 10 uM after 48 hrs by coulter counter analysis; assay type: functional; details: UACC-62, 48 h, read-out: GI
HL-60(TB) = experiment: Cytotoxicity against human HL-60(TB) cells at 10 uM after 48 hrs by coulter counter analysis; assay type: functional; details: HL-60, 48 h, read-out: GI
NCI-H226 = experiment: Cytotoxicity against human NCI-H226 cells at 10 uM after 48 hrs by coulter counter analysis; assay type: functional; details: NCI-H226, 48 h, read-out: GI
A498 = experiment: Cytotoxicity against human A498 cells at 10 uM after 48 hrs by coulter counter analysis; assay type: functional; details: A498, 48 h, read-out: GI
A549 = experiment: Cytotoxicity against human A549/ATCC cells at 10 uM after 48 hrs by coulter counter analysis; assay type: functional; details: A549, 48 h, read-out: GI
[6] = Cytotoxicity against human NCI-ADR-RES cells at 10 uM after 48 hrs by coulter counter analysis; assay type: functional; details: read-out: GI
Staphylococcus aureus [7] = experiment: Antimicrobial activity against Staphylococcus aureus after 24 hrs by micro-dilution susceptibility method; assay type: functional; procedure, shortened: as §1
MDA-MB-435 = experiment: Cytotoxicity against human MDA-MB-435 cells at 10 uM after 48 hrs by coulter counter analysis; assay type: functional; details: MDA-MB-435, 48 h, read-out: GI
SF-295 = experiment: Cytotoxicity against human SF295 cells at 10 uM after 48 hrs by coulter counter analysis; assay type: functional; details: SF-295, 48 h, read-out: GI
SNB-19 = experiment: Cytotoxicity against human SNB19 cells at 10 uM after 48 hrs by coulter counter analysis; assay type: functional; details: SNB-19, 48 h, read-out: GI
NCI-H522 = experiment: Cytotoxicity against human NCI-H522 cells at 10 uM after 48 hrs by coulter counter analysis; assay type: functional; details: NCI-H522, 48 h, read-out: GI
Pseudomonas aeruginosa = experiment: Antimicrobial activity against Pseudomonas aeruginosa at 200 ug after 24 hrs by agar disc diffusion method; assay type: functional; details: read-out: DIZ
RXF 393 = experiment: Cytotoxicity against human RXF393 cells at 10 uM after 48 hrs by coulter counter analysis; assay type: functional; details: RXF 393, 48 h, read-out: GI
Micrococcus luteus [8] = experiment: Antimicrobial activity against Micrococcus luteus at 200 ug after 24 hrs by agar disc diffusion method; assay type: functional; details: read-out: DIZ
SNB-75 = experiment: Cytotoxicity against human SNB75 cells at 10 uM after 48 hrs by coulter counter analysis; assay type: functional; details: SNB-75, 48 h, read-out: GI
OVCAR-4 = experiment: Cytotoxicity against human OVCAR4 cells at 10 uM after 48 hrs by coulter counter analysis; assay type: functional; details: OVCAR-4, 48 h, read-out: GI
SR = experiment: Cytotoxicity against human SR cells at 10 uM after 48 hrs by coulter counter analysis; assay type: functional; details: read-out: GI
LOX IMVI = experiment: Cytotoxicity against human LOXIMVI cells at 10 uM after 48 hrs by coulter counter analysis; assay type: functional; details: read-out: GI
Escherichia coli [9] = experiment: Antimicrobial activity against Escherichia coli after 24 hrs by micro-dilution susceptibility method
SK-MEL-5 = experiment: Cytotoxicity against human SK-MEL-5 cells at 10 uM after 48 hrs by coulter counter analysis; assay type: functional; details: SK-MEL-5, 48 h, read-out: GI
Dihydrofolate reductase = target: T1, Dihydrofolate reductase (Bos taurus, UniProt P00376); experiment: Inhibition of bovine DHFR after 2 mins by spectrophotometry
T1 sequence (P00376 whole entry): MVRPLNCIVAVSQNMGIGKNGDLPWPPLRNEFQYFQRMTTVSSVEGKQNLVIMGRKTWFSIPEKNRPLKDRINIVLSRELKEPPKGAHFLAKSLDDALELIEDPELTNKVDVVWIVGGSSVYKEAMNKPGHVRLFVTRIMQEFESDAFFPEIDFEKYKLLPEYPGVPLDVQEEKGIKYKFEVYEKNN

IGROV-1 = experiment: Cytotoxicity against human IGROV1 cells at 10 uM after 48 hrs by coulter counter analysis; assay type: functional; details: IGROV-1, 48 h, read-out: GI
Malme-3M = experiment: Cytotoxicity against human MALME-3M cells at 10 uM after 48 hrs by coulter counter analysis; assay type: functional; details: read-out: GI
Micrococcus luteus [10] = experiment: Antimicrobial activity against Micrococcus luteus after 24 hrs by micro-dilution susceptibility method; assay type: functional
Procedure, shortened: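 MIC by broth microdilution in Müller-Hinton broth against M. luteus IFO 3232, the same strain used in the disc-diffusion primary screen.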

In the case of `COc1cc2nc(Sc3ncccc3C(=O)O)n(Cc3ccccc3)c(=O)c2cc1OC`, the inhibition of growth at 10 µM [1] is reported as 23.1%, the inhibition of growth at 10 µM (MCF7) is reported as 13.5% and the inhibition of growth at 10 µM (Hs-578T) is reported as < 10%. For the same compound, the inhibition of growth at 10 µM (UO-31) was 14.6%, the zone of inhibition at 200 µg/disc (Escherichia coli [2]) was 18 mm and the inhibition of growth at 10 µM (MDA-MB-231) was < 10%. The zone of inhibition at 200 µg/disc (Staphylococcus aureus [3]) was 22 mm, the inhibition of growth at 10 µM (CAKI-1) was 15.9% and the inhibition of growth at 10 µM (RPMI-8226) was 12.5%. The inhibition of growth at 10 µM (T47D) was < 10%, the inhibition of growth at 10 µM (CCRF-CEM) was < 10% and the zone of inhibition at 200 µg/disc (Bacillus subtilis [4]) was 26 mm. The inhibition of growth at 10 µM (PC-3) was < 10%, the inhibition of growth at 10 µM (MOLT-4) was 13.8% and the MIC (Bacillus subtilis [5]) was 2 µg/mL (≈ 4.45 µM). For the same compound, the inhibition of growth at 10 µM (NCI-H23) was < 10%, the inhibition of growth at 10 µM (SN12C) was < 10% and the inhibition of growth at 10 µM (UACC-62) was 11.6%. The inhibition of growth at 10 µM (HL-60(TB)) was 13.2%, the inhibition of growth at 10 µM (NCI-H226) was 14% and the inhibition of growth at 10 µM (A498) was < 10%. The inhibition of growth at 10 µM (A549) was < 10%, the inhibition of growth at 10 µM [6] was < 10% and the MIC (Staphylococcus aureus [7]) was 4 µg/mL (≈ 8.9 µM). For the same compound, the inhibition of growth at 10 µM (MDA-MB-435) was < 10%, the inhibition of growth at 10 µM (SF-295) was < 10% and the inhibition of growth at 10 µM (SNB-19) was < 10%. For the same compound, the inhibition of growth at 10 µM (NCI-H522) was 17.3%, the zone of inhibition at 200 µg/disc (Pseudomonas aeruginosa) was 12 mm and the inhibition of growth at 10 µM (RXF 393) was < 10%. The zone of inhibition at 200 µg/disc (Micrococcus luteus [8]) was 15 mm, the inhibition of growth at 10 µM (SNB-75) was < 10% and the inhibition of growth at 10 µM (OVCAR-4) was 14.3%. For the same compound, the inhibition of growth at 10 µM (SR) was 29.8%, the inhibition of growth at 10 µM (LOX IMVI) was < 10% and the MIC (Escherichia coli [9]) was 4 µg/mL (≈ 8.9 µM). The inhibition of growth at 10 µM (SK-MEL-5) was < 10%, the IC50 (Dihydrofolate reductase) was 5 µM and the inhibition of growth at 10 µM (IGROV-1) was < 10%. For the same compound, the inhibition of growth at 10 µM (Malme-3M) was < 10%.

For `COc1cc2nc(Sc3cnc(N)s3)n(-c3ccccc3)c(=O)c2cc1OC`, the inhibition of growth at 10 µM [1] was 12.7%, the inhibition of growth at 10 µM (MCF7) was < 10% and the inhibition of growth at 10 µM (Hs-578T) was < 10%. The inhibition of growth at 10 µM (UO-31) was 22.2%, the zone of inhibition at 200 µg/disc (Escherichia coli [2]) was 18 mm and the inhibition of growth at 10 µM (MDA-MB-231) was 18.6%. The zone of inhibition at 200 µg/disc (Staphylococcus aureus [3]) was 18 mm, the inhibition of growth at 10 µM (CAKI-1) was 17.8% and the inhibition of growth at 10 µM (RPMI-8226) was 12.5%. For the same compound, the inhibition of growth at 10 µM (T47D) was < 10%, the inhibition of growth at 10 µM (CCRF-CEM) was < 10% and the zone of inhibition at 200 µg/disc (Bacillus subtilis [4]) was 20 mm. For the same compound, the inhibition of growth at 10 µM (PC-3) was 12%, the inhibition of growth at 10 µM (MOLT-4) was < 10% and the MIC (Bacillus subtilis [5]) was 4 µg/mL (≈ 9.7 µM). The inhibition of growth at 10 µM (NCI-H23) was < 10%, the inhibition of growth at 10 µM (SN12C) was < 10% and the inhibition of growth at 10 µM (UACC-62) was < 10%. For the same compound, the inhibition of growth at 10 µM (HL-60(TB)) was < 10%, the inhibition of growth at 10 µM (NCI-H226) was < 10% and the inhibition of growth at 10 µM (A498) was < 10%. The inhibition of growth at 10 µM (A549) was < 10%, the inhibition of growth at 10 µM [6] was < 10% and the MIC (Staphylococcus aureus [7]) was 8 µg/mL (≈ 19.4 µM). For the same compound, the inhibition of growth at 10 µM (MDA-MB-435) was < 10%, the inhibition of growth at 10 µM (SF-295) was < 10% and the inhibition of growth at 10 µM (SNB-19) was < 10%. For the same compound, the MIC (Micrococcus luteus [10]) was 4 µg/mL (≈ 9.7 µM), the inhibition of growth at 10 µM (NCI-H522) was < 10% and the zone of inhibition at 200 µg/disc (Pseudomonas aeruginosa) was 14 mm. The inhibition of growth at 10 µM (RXF 393) was < 10%, the zone of inhibition at 200 µg/disc (Micrococcus luteus [8]) was 16 mm and the inhibition of growth at 10 µM (SNB-75) was < 10%. The inhibition of growth at 10 µM (OVCAR-4) was < 10%, the inhibition of growth at 10 µM (SR) was 14.8% and the inhibition of growth at 10 µM (LOX IMVI) was < 10%. The MIC (Escherichia coli [9]) was 4 µg/mL (≈ 9.7 µM), the inhibition of growth at 10 µM (SK-MEL-5) was < 10% and the IC50 (Dihydrofolate reductase) was 0.5 µM. The inhibition of growth at 10 µM (IGROV-1) was 13% and the inhibition of growth at 10 µM (Malme-3M) was < 10%.
